Experiment [1] is filed under the species Rattus norvegicus. Nature of the experiment: Inhibition of MAGL in Wistar rat cerebellar membrane at 100 uM. Format: cell membranes. As to conditions: Cerebellum. In short, it runs like this: (§1)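 Cerebellar membranes from 4-week-old male Wistar rats. Preincubation 30 min at 25 °C: 10 µg protein, 44 mM Tris-HCl pH 7.4, 0.9 mM EDTA, 0.5% BSA, 1.25% DMSO. Incubation 90 min at 25 °C: 5 µg protein, 54 mM Tris-HCl, 1.1 mM EDTA, 100 mM NaCl, 5 mM MgCl2, 0.5% BSA, 50 µM 2-AG. Samples at 0 and 90 min stopped with acidified acetonitrile (pH 3.0). 2-AG and arachidonic acid quantified by HPLC-UV at 211 nm from peak areas.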

The target in experiment [2] is T1, Fatty-acid amide hydrolase 1 (Rattus norvegicus) (UniProt P97612).
T1 sequence (whole entry): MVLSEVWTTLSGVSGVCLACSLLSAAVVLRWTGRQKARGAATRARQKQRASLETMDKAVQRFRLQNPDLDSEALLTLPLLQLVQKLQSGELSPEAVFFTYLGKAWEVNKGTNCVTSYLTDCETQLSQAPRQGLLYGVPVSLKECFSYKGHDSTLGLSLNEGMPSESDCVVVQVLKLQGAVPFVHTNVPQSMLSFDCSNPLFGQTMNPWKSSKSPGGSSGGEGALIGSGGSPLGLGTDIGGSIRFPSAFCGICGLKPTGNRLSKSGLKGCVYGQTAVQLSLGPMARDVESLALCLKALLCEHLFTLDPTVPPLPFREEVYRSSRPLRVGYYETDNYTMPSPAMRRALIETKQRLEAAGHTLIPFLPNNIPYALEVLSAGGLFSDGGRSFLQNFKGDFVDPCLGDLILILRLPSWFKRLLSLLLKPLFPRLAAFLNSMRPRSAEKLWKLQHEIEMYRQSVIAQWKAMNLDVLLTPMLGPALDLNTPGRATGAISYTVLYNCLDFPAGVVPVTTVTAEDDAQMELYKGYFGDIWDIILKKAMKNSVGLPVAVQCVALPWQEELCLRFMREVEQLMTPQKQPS
Nature of the experiment: Inhibition of FAAH activity in Wistar rat brain assessed as remaining enzyme activity at 10 uM; values are per cent of control.

In experiment [3] the target is T2, Fatty-acid amide hydrolase 1 (Rattus norvegicus, UniProt P97612).
T2 sequence (P97612 whole entry): T1 sequence (whole entry)
Put plainly: Inhibition of FAAH activity in Wistar rat brain. In short, it runs like this: (§2)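 Enzyme source: supernatant (10 000 g, 20 min, 4 °C) of whole-brain-minus-cerebellum homogenate from 8-week-old male Wistar rats in 0.1 M potassium phosphate pH 7.4. Compound (in DMSO, final max 5%) preincubated 10 min with 18 µg protein. Substrate: [ethanolamine 1-³H]arachidonoylethanolamide, with 0.5% fatty-acid-free BSA, 10 min at 37 °C. Stopped with ethyl acetate. Aqueous [³H]ethanolamine counted by liquid scintillation.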

The species named for experiment [4] is Rattus norvegicus. Nature of the experiment: Inhibition of MAGL in Wistar rat cerebellar membrane assessed as remaining enzyme activity at 100 uM; values are per cent of control. As to conditions: Cerebellum.
The nature of experiment [5]: Inhibition of MAGL in Wistar rat cerebellar membrane. Format: cell membranes, Cerebellum. In short, it runs like this:
as §1

Experiment [6] is filed under the species Rattus norvegicus. Put plainly: Inhibition of MAGL in Wistar rat cerebellar membrane assessed as remaining enzyme activity at 1 mM; values are per cent of control. As to conditions: Cerebellum.
The target of experiment [7] is T1, Fatty-acid amide hydrolase 1 (Rattus norvegicus). Nature of the experiment: Inhibition of FAAH activity in Wistar rat brain at 10 uM. In short, it runs like this:
as §2

Active and inactive are the calls of the source. The rule behind the calls is not given here.

For `O=C(c1cccc(NC(=O)C2CCCC2)c1)c1nc2ccccc2o1`, in experiment [1], the result was inactive. Moreover, the residual activity in experiment [2] was found to be 95%.

For `CCCCNC(=O)Oc1cccc(C(=O)c2nc3ccccc3s2)c1`, in experiment [3], the IC50 came out at 103 nM. For the same compound, the residual activity in experiment [4] amounted to 76%.

Regarding `CCCNC(=O)Oc1cccc(C(=O)c2nc3ccccc3o2)c1`, the IC50 in experiment [3] came to 109 nM. Moreover, the residual activity in experiment [4] was 57%.

In experiment [3], `O=C(NC1CCCCC1)Oc1cccc(C(=O)c2nc3ccccc3o2)c1` gave an IC50 of 47 nM. Also, the residual activity in experiment [4] was found to be 83%.

Regarding `CCCNC(=O)Oc1cccc(C(=O)c2nc3ccccc3s2)c1`, the IC50 in experiment [3] stood at 143 nM. In addition, in experiment [4], the residual activity stood at 70%.

`O=C(NC1CCCCC1)Oc1cccc(C(=O)c2nc3ccccc3s2)c1` had an IC50 in experiment [3] of 56 nM. For the same compound, the residual activity in experiment [4] was 79%.

The compound `CCCCNC(=O)Oc1cccc(C(=O)c2nc3ccccc3o2)c1` had an IC50 in experiment [3] of 54 nM. For the same compound, the residual activity in experiment [4] stood at 59%.

In experiment [3], `CCNC(=O)Oc1cccc(C(=O)c2nc3ccccc3s2)c1` showed an IC50 of 238 nM. The residual activity in experiment [4] worked out at 80%.

In turn, `O=C(NCc1ccccc1)Oc1cccc(C(=O)c2nc3ccccc3o2)c1` showed an IC50 in experiment [3] of 152 nM. Further, in experiment [4], the residual activity stood at 57%.

Consider `O=C(c1cccc(OC(=O)C2CCCC2)c1)c1nc2ccccc2o1`, for which the outcome in experiment [1] was inactive. In experiment [2], the residual activity was 88%.

As for `O=C(Nc1cccc(C(=O)c2nc3ccccc3o2)c1)OC1CCCC1`, the outcome in experiment [1] was inactive. For the same compound, the residual activity in experiment [2] worked out at 95%.

For the compound `O=C(NC1CCCC1)Oc1ccc(C(=O)c2nc3ccccc3o2)cc1`, the IC50 worked out at 288 nM in experiment [3] and 14000 nM in experiment [5].

Consider `O=C(NCc1ccccc1)Oc1cccc(C(=O)c2nc3ccccc3s2)c1`, for which the IC50 in experiment [3] came out at 121 nM. Also, the residual activity in experiment [4] turned out to be 75%.

Take `O=C(Nc1cccc(C(=O)c2nc3ccccc3o2)c1)NC1CCCC1`: in experiment [1], the result was inactive. Further, the residual activity in experiment [2] came out at 94%.

Turning to `Cc1cccc(CNC(=O)Oc2cccc(C(=O)c3nc4ccccc4o3)c2)c1`, the IC50 in experiment [3] amounted to 32 nM; in experiment [5], 16000 nM. Moreover, in experiment [6], the residual activity stood at 11%.

With `CCNC(=O)Oc1cccc(C(=O)c2nc3ccccc3o2)c1`, the midpoint of inhibition in experiment [3], the IC50, lay at 379 nM. Also, the residual activity in experiment [4] was 75%.

The compound `O=C(NC1CCCC1)Oc1cccc(C(=O)c2nc3ccccc3s2)c1` showed an IC50 in experiment [3] of 47 nM. The residual activity in experiment [4] was 71%.

In the case of `O=C(NC1CCCC1)Oc1cccc(C(=O)c2nc3ccccc3o2)c1`, inhibition in experiment [3] was half-maximal at 28 nM (IC50). In addition, the residual activity in experiment [4] worked out at 54%.

Regarding `O=C(c1cccc(OCc2ccccc2)c1)c1nc2ccccc2o1`, the result in experiment [7] and in experiment [1] was inactive.

For `Cc1ccccc1CNC(=O)Oc1ccc(C(=O)c2nc3ccccc3o2)cc1`, the IC50 was 137 nM in experiment [3] and 25000 nM in experiment [5]. Further, the residual activity in experiment [6] is 11%.

On to `Cc1cccc(CNC(=O)Oc2cccc(C(=O)c3nc4ccccc4s3)c2)c1`, for which the IC50 in experiment [3] amounted to 38 nM; in experiment [5], 23000 nM. Besides, in experiment [6], the residual activity was found to be 11%.

Take `O=C(c1cccc(OCc2ccccc2)c1)c1nc2ccccc2s1`: the result in experiment [7] was inactive. Moreover, the inhibition result in experiment [1] is “inactive”.

As usually defined, the residual activity is the signal under treatment as a percentage of the control signal. The term IC50 denotes the midpoint of a concentration-inhibition curve. Read a high IC50 as lower potency.
